Bioassay records from PubChem BioAssay.
PfM18AAP inh = blocks P. falciparum M18 aspartyl aminopeptidase | recombinant PfM18AAP, H-Glu-NHMec fluorogenic cleavage | inhibition, % at 7.35 µM | actives 1.2% (n = 290,000) | AID 1822;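 active = inhibition above the campaign mean inhibition over all tested compounds plus 3 SD, cut at about 28% in these data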
HCV NS3 hel inh = blocks Hepatitis C virus NS3 helicase unwinding. NS3 helicase DNA unwinding, Cy5 molecular beacon fluorescence. inhibition, % at 10.9 µM. actives 0.56% (n = 290,000);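 active = inhibition above the mean of all tested compounds plus 3 SD, set per campaign, cut at about 35% in these data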
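Compound dosing – single dose, 10.9 µM nominal final, DMSO 0.8% final · System – NS3 helicase fragment of HCV · Buffer or medium – MOPS pH 6.5, MgCl2, DTT, Tween20, BSA · Signal – Cy5 beacon fluorescence read at start and 1 h · Also added – annealed dual-labelled DNA beacon duplex, ATP-started · Schedule – 1 h at 25 °C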
UPR CHOP act = activators of apoptotic arm of unfolded protein response (CHOP) | CHO-CHOP luciferase reporter, UPR activation, luminescence; percent of tunicamycin response over DMSO baseline | activation, % at 10 µM | actives 0.34% (n = 330,000) | AID 449763;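 active = at 10 µM dose, activation of 40% or more, normalized to positive control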
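Material: CHO-CHOP cells, stable luciferase reporter of PERK-eIF2a-CHOP signalling; quantity: 500 reporter cells seeded per well; buffer or medium: F12 medium containing 10% fetal bovine serum; compound: one dose, 10 µM in 0.5% DMSO; incubation: 6 h compound treatment, 37 °C; measured by: Steady-Glo luciferase luminescence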
CHOP inhibitor = CHOP inhibition in unfolded protein response | CHO-K1 CHOP-promoter luciferase, tunicamycin-induced, 15-18 h | inhibition, % at 10 µM | actives 3.8% (n = 220,000);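 active = compounds that reduced the stress-induced luciferase reporter signal by more than about 70% of percent inhibition, limit read from the data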
UPR XBP1 act = activators of adaptive arm of unfolded protein response (XBP1); CHO-XBP1 luciferase reporter, IRE1-XBP1 UPR activation, luminescence; percent of tunicamycin response, DMSO as zero; activation, % at 20 µM; actives 0.33% (n = 330,000); AID 463104;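 active = versus positive control, 20 µM dose yields 30% or more activation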
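Material: IRE1-XBP1 luciferase reporter CHO line / Quantity: one thousand reporter cells per well / Buffer or medium: F12 with 10% serum / Compound: 20 µM single concentration, DMSO 1% / Times: 6 h treatment, 37 °C / Detection: Steady-Glo luciferase glow luminescence, 10 min after reagent addition / Benchmarks: tunicamycin high, DMSO low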
p97 inhibitor = blocks human p97 ATPase activity; P55072; recombinant p97 ATPase, Kinase-Glo ATP luminescence, 3 h; inhibition, % at 8 µM; actives 0.42% (n = 220,000); AID 1481; in the data active = inhibition above about 15%
Target sequence (P55072 whole entry, looked up): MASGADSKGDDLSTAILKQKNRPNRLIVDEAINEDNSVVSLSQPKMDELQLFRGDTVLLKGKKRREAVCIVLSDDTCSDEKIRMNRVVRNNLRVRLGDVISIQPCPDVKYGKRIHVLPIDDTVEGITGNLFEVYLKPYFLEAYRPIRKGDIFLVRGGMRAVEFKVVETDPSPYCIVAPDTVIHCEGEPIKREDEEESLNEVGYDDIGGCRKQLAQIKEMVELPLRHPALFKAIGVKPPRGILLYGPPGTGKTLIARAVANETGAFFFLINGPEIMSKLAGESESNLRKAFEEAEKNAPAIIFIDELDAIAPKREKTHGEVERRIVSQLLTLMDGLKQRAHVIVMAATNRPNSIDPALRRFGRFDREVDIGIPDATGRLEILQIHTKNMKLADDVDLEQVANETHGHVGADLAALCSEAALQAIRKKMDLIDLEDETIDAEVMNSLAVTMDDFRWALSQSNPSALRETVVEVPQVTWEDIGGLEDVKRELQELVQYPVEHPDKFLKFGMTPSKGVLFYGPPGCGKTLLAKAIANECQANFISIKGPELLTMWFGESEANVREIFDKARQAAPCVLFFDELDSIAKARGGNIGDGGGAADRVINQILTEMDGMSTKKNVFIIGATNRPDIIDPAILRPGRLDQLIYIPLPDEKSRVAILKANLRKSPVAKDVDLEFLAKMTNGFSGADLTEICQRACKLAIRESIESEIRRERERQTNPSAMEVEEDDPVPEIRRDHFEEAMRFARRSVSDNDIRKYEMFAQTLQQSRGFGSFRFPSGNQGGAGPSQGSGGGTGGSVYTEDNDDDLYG
Hits are given with their value; i = inactive; nt = no result shown. This is a sample that favours compounds with a hit; in the whole collection about 4.5% have one here.

SMILES | PfM18AAP inh | HCV NS3 hel inh | UPR CHOP act | CHOP inhibitor | UPR XBP1 act | p97 inhibitor
O=C1COc2ccc(C(=O)CSc3nc4ccccc4c(=O)n3-c3ccc(Cl)c(Cl)c3)cc2N1 | i | i | i | i | i | i
CC1CCN(S(=O)(=O)c2ccc3nc(-c4ccccn4)cc(C(=O)NCCN(C)Cc4ccccc4)c3c2)CC1 | i | i | nt | i | nt | i
CC(C)(C)OC(=O)N[C@@H](Cc1ccccc1)c1nnc(SCC(=O)c2ccc(Cl)cc2)o1 | i | i | i | 86 | i | i
COc1ccc(CNC(=O)N2CCc3ccccc3C2)cc1Cl | i | i | i | nt | i | nt
CSC(=O)NC12CC3CC(CC(C)(C3)C1)C2 | i | i | i | 78 | i | i
O=C(N/N=C\c1ccc(-c2ccc([N+](=O)[O-])cc2)o1)C1COc2ccccc2O1 (stereo unspecified) | i | i | i | 81 | i | i
COc1ccc(C(=O)Nc2ccccc2C(=O)O)cc1NC(=O)C(c1ccccc1)c1ccccc1 | i | i | i | i | i | i
CC12CCC(c3nnc(SCc4ccc(Cl)cc4)nc31)C2(C)C (stereo unspecified) | i | i | i | 74 | i | i
Fc1ccc(N/N=C/C=C/c2ccccc2)c(F)c1 | i | i | i | 77 | i | i
Cc1ccc(O)c(C(=O)CC(=O)c2ccccc2Cl)c1 | i | i | i | 102.9 | i | i
CCN1CCN(C(=S)Nc2ccc([N+](=O)[O-])cc2)CC1 | i | i | i | i | i | i
CCCCN1C(=O)c2ccc(C(=O)NCCN3C(=O)S/C(=C\c4cccnc4)C3=O)cc2C1=O | i | i | i | 76 | i | i
CC(Oc1ccc(Cl)cc1)C(=O)Nc1ccccc1C(=O)N1CCOCC1 (stereo unspecified) | i | i | i | nt | i | nt
Cc1ccc(C(=O)CN2C(=O)c3ccccc3S2(=O)=O)cc1 | i | i | i | 87 | i | i
COc1cc2c(cc1OC)CN(c1nc(CN3CCCC3)nc3sc(C)c(C)c13)CC2 | i | i | i | 78 | i | i
CC(=O)c1cccc(NS(=O)(=O)c2ccc(N/C=C\C(=O)c3ccc(F)cc3)cc2)c1 | i | i | i | 84 | i | i
Cc1ccc(C2(C)NC(=O)N(CC(=O)NNC(=O)c3ccccc3F)C2=O)cc1 (stereo unspecified) | nt | nt | i | nt | i | nt
O=C1CCCC(O)=C1N=Nc1ccc(C(=O)O)cc1 | i | i | i | i | i | i
Cc1ccc2cc(CN(Cc3ccc(F)cc3)Cc3nnnn3C3CCCC3)c(=O)[nH]c2c1 | i | i | i | 84 | i | i
COCCn1c(SC(C)C(=O)NCC2CCCO2)nc2scc(-c3ccc(F)cc3)c2c1=O (stereo unspecified) | nt | nt | i | nt | i | nt
O=C(COc1ccccc1)Nc1c2c(nn1-c1ccc(F)cc1)CS(=O)(=O)C2 | i | i | i | nt | i | nt
O=C(N/N=C/c1ccc(O)cc1O)c1ccc(NC(=O)C2CCCCC2)cc1 | i | i | i | nt | i | nt
Cc1snc2sc(C(=O)c3ccc(Br)cc3)c(N)c12 | i | i | i | 92.5 | i | i
Cc1ccc(/C(C#N)=C\c2ccc(N3CCOCC3)o2)cc1 | i | i | i | i | i | i
NS(=O)(=O)c1ccc(CCNc2ncnc3sccc23)cc1 | i | i | i | nt | i | i
SMILES | PfM18AAP inh | HCV NS3 hel inh | UPR CHOP act | CHOP inhibitor | UPR XBP1 act | p97 inhibitor
CCOC(=O)c1cc2c(nc1C)-c1cc(Cl)cc(Cl)c1OC2O (stereo unspecified) | i | i | i | 89 | i | i
Cc1cc(C(=O)Nc2ncn[nH]2)ccc1[N+](=O)[O-] | 29.6 | i | i | i | i | i
O=C(N/N=C\c1ccccn1)C1COc2cc3ccccc3cc2O1 (stereo unspecified) | i | i | i | 72 | i | i
O=C1CC(O)(C(F)(F)F)Oc2c1ccc1ccccc21 (stereo unspecified) | i | i | i | 89 | i | i
Cc1cccc(CN(CC(=O)N/N=C/c2cccs2)S(=O)(=O)c2ccc(Cl)cc2)c1 | i | i | i | 78 | i | i
Cc1cccc(N=Cc2[nH]c3ccc(Br)c(Cl)c3c2O)c1 | i | i | nt | 89.6 | nt | i
CSc1cccc(NC(=O)C2CCCN(S(=O)(=O)c3cnc[nH]3)C2)c1 (stereo unspecified) | i | i | nt | i | nt | 17.0
Cc1ccc(S(=O)(=O)N2[C@@H](c3ccc(Cl)cc3)C(C(=O)O)=CC[C@H]2c2cccs2)cc1 | nt | nt | i | nt | i | nt
O=[N+]([O-])c1ccc(O)c(C=Nc2ccc3nc(-c4ccccc4)[nH]c3c2)c1 | i | i | i | i | i | i
O=C(c1cc2ccccc2o1)N1CCN(S(=O)(=O)c2ccc(F)c(F)c2F)CC1 | nt | nt | i | nt | i | nt
COc1cnc(-c2ccccc2)nc1Oc1cccc(C)c1C | i | i | i | 78 | i | i
COc1cc(S(=O)(=O)N2CCOCC2)cc(C(=O)OCC(=O)NCc2ccco2)c1OC | nt | nt | i | nt | i | nt
O=C(NCCCn1cccn1)c1cc(COc2ccc(F)cc2Cl)on1 | 30 | i | i | i | i | i
CN(CC(=O)Nc1ccc(Cl)c(C(F)(F)F)c1)C(=O)c1ccc(OCC2CCCO2)cc1 (stereo unspecified) | nt | nt | i | nt | i | nt
COC(=O)C(Cc1ccccc1)NC(=O)COc1ccc(C(C)(C)C)cc1 (stereo unspecified) | i | i | i | 92.6 | i | i
Cc1sc2nc(CSC(C)C(=O)Nc3ccc(Cl)cn3)[nH]c(=O)c2c1C (stereo unspecified) | nt | nt | i | nt | i | nt
CCCCn1c(N)c(N(C)C(=O)c2cc3c(F)cccc3s2)c(=O)[nH]c1=O | nt | nt | i | nt | i | nt
COC(=O)n1c(=S)oc2cc(Cl)ccc21 | i | i | i | 90.5 | i | i
CN(C(=O)CSc1nnc(-c2cccs2)o1)C1CCS(=O)(=O)C1 (stereo unspecified) | i | i | i | i | i | i
O=C(c1c(F)cccc1F)N1CCN(CCOc2ccccc2)CC1 | i | i | i | nt | i | nt
CC1CC(C)CN(C(=O)c2ccc3c(c2)N(Cc2ccccc2)CCS3)C1 (stereo unspecified) | i | i | i | 72.7 | i | i
Cc1ccc(CNC(=O)CSc2nnc(CNC(=O)c3ccccc3)o2)cc1 | i | i | i | nt | i | nt
NS(=O)(=O)c1ccc(NC(=S)N2CCN(Cc3ccc(Cl)c(Cl)c3)CC2)cc1 | i | i | i | i | i | i
Clc1ccc(-c2nc(N3CCCCC3)nc3ccccc23)cc1 | i | i | i | i | i | i
CS(=O)(=O)N(CC(=O)N1CCCC1)c1ccccc1Br | i | i | i | nt | i | nt
CCOC(=O)N1CCC(Nc2ccc(N3C(=O)C4CCCCC4C3=O)cc2[N+](=O)[O-])CC1 (stereo unspecified) | i | i | i | i | i | i
O=C(NNC(=O)c1ccc([N+](=O)[O-])cc1)c1ccc(F)cc1 | nt | nt | i | nt | i | nt
